Screening data as filed in PubChem.
The list is not random: actives were taken first. Their share in the collection is about 1.4%.
CXCR6 inh = inhibitors of human CXCR6 receptor | actives 0.36% (n = 360,000) | AID 602244 | inhibition, % at 20 µM | O00574 | CHO-K1 PathHunter CXCR6 beta-arrestin, luminescence; in the data active = inhibition above about 34%, passing the limit was not always enough;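 also: antagonist mode with CXCL16 agonist at 10 nM final; 0% = 10 nM CXCL16 with DMSO and 100% = unstimulated wells without agonist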
Target sequence (O00574 whole entry, looked up): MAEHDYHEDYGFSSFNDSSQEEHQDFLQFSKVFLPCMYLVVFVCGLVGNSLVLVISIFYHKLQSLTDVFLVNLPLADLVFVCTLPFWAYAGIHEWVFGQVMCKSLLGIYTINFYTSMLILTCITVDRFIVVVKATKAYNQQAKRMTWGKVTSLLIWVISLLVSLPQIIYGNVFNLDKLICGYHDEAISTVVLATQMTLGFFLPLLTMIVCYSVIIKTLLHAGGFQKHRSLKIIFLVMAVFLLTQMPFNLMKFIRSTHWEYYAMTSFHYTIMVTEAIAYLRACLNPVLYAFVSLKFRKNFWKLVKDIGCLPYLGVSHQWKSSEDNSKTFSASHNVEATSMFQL
APJ antag = antagonists of human APJ apelin receptor | P35414 | inhibition, % at 20 µM | AID 2521 | actives 0.32% (n = 330,000) | CHO-K1 APJ beta-arrestin complementation, luminescence;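 active = inhibition above about 40% at 20 µM, limit read from the data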;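 also: cells challenged with 10 nM apelin-13 agonist together with compound; plate controls were apelin-13 plus DMSO wells for no effect and DMSO wells lacking apelin-13 for full effect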
CCR6 antagonist = blocks CCL20-driven beta-arrestin recruitment at human CCR6 | P51684 | CHO-K1 CCR6 PathHunter beta-arrestin, luminescence, CCL20-stimulated | actives 0.49% (n = 340,000) | AID 493098 | inhibition, % at 20 µM;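 active = compounds whose inhibition of the agonist-driven luminescence signal at 20 µM reaches about 50%, limit read from the data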;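 also: cells stimulated with CCL20 at 14 nM final; plate controls were DMSO with CCL20 for no effect and DMSO without agonist for full effect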
APOBEC3G inh = APOBEC3G (human) deaminase inhibition; Q9HC16; actives 0.28% (n = 330,000); recombinant A3G, ssDNA deamination FAM/TAMRA fluorescence; inhibition, % at 20 µM;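 active = inhibition of at least 40% at 20 µM, with no more than 30% in the related APOBEC3A deaminase screen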;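 also: plate controls were DMSO wells with A3G for no effect and wells lacking A3G enzyme for full effect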
APJ ag = activates the human apelin receptor APJ. P35414. AID 2520. CHO-K1 APJ PathHunter beta-arrestin, luminescence; 0% DMSO wells, 100% apelin. actives 0.11% (n = 330,000). activation, % at 20 µM;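 active = activation more than six SD over the plate average, tested at 20 µM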;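 also: 0% = DMSO alone and 100% = apelin-13 at 10 nM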
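Test system: CHO-K1 APJ beta-arrestin complementation cell line. Amount: cell density 1000 per well. Controls: DMSO negative, 10 nM Apelin-13 positive. Signal: luminescent beta-gal fragment complementation, chemiluminescent substrate. Read-out basis: agonist-driven arrestin binding to APJ. Timing: compound stimulation 90 min at 25 °C, detection 60 min.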
APOBEC3A inh = blocks human APOBEC3A ssDNA deamination. inhibition, % at 20 µM. AID 493011. recombinant A3A, FAM/TAMRA ssDNA deamination fluorescence. actives 0.41% (n = 330,000). P31941;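 active = at least 40% inhibition at 20 µM here, with at most 30% in a related deaminase screen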;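 also: plate controls were A3A with DMSO for no effect and wells lacking A3A enzyme for full effect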
Target sequence (P31941 whole entry, looked up): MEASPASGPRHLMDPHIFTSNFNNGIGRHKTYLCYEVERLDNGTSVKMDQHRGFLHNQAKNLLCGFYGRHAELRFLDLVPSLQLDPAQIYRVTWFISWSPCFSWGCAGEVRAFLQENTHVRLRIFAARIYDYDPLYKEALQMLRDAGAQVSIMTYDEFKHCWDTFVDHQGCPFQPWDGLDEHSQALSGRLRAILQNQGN
APJ ag confirm = APJ receptor agonism confirmation | shares compounds with APJ ag | CHO-K1 APJ PathHunter beta-arrestin, luminescence | activation, % at 20 µM | actives 10% (n = 310) | AID 2764;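 active = activation above 40%, taking the highest of four retests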;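 also: plate controls were DMSO wells for no effect and apelin-13 at 10 nM for full effect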
APJ antag confirm = APJ receptor antagonism confirmation | APJ beta-arrestin recruitment, luminescence, antagonist mode | AID 2766 | shares compounds with APJ antag | inhibition, % at 20 µM | actives 66% (n = 950); in the data active = inhibition above about 50%
A3A conf = APOBEC3A (human) deaminase inhibition, confirmed | shares compounds with APOBEC3A inh | recombinant A3A, ssDNA deaminase UDG fluorescence assay | inhibition, % at 20 µM | actives 63% (n = 1,400) | AID 493151;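 active = inhibition reaching a set limit, 80% of the first screen's cutoff, at 20 µM in any replicate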;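 also: plate controls were DMSO wells with A3A for no effect and wells lacking A3A enzyme for full effect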
UDG ctr A3A = UDG inhibition in APOBEC3A counter-screen; 1,000 tested, under 10 active; shares compounds with APOBEC3A inh; inhibition, % at 20 µM; UDG counterscreen, FAM/TAMRA uracil oligo fluorescence; call rule not given here
CXCR6 confirm = confirmation of human CXCR6 receptor antagonists; shares compounds with CXCR6 inh; CHO-K1 CXCR6 PathHunter beta-arrestin, luminescence; inhibition, % at 20 µM; actives 65% (n = 700); AID 602409;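 active = mean inhibition over four retests above 40%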;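 also: receptor stimulated with 10 nM CXCL16 agonist; beta-galactosidase fragment complementation upon beta-arrestin recruitment to receptor; plate controls were CXCL16 plus DMSO for no effect and DMSO without CXCL16 for full effect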
Numbers without * were called inactive; . = not tested or not shown.

SMILES	CXCR6 inh	APJ antag	CCR6 antagonist	APOBEC3G inh	APJ ag	APOBEC3A inh	APJ ag confirm	others
C/C(=N/NC(=O)c1ccco1)c1cccnc1	-1.8	10.1	10.3	-4.0	3.0	-1.5	.
CN1CCN(c2ccc(NC(=S)NC(=O)c3cccc4ccccc34)cc2)CC1	-0.9	-9.1	0.4	-2.5	27.7*	-2.3	-0.7
COc1ccc(C(=O)/C=C/C(=O)N(Cc2ccc(F)cc2)C(C(=O)NC2CCCCC2)c2ccncc2)c(O)c1 (stereo unspecified)	6.2	-12.6	13.0	-1.6	-1.3	-0.6	.
CC(=O)Nc1cccc(-c2ccnc3c2CC(C)(C(=O)Nc2ccc(Cl)c(C(F)(F)F)c2)O3)c1 (stereo unspecified)	0.0	.	.	.	.	.	.
O=C1C=C(Nc2ccccc2)C(=O)c2ccccc21	3.5	-81.1	7.1	-8.5	-5.9	65.1*	.	A3A conf=-1.4;UDG ctr A3A=2.8
COc1ccc(Cc2c(-c3ccc(F)cc3)nc3c(C)cc(Br)cn23)c(C)c1	-1.6	.	.	.	.	.	.
N/C(=N/OC(=O)c1cccc([N+](=O)[O-])c1)c1cccc([N+](=O)[O-])c1	6.8	-41.8	6.1	-3.8	25.9*	47.3*	36.8	A3A conf=6.9;UDG ctr A3A=5.3
Cn1c(NCc2c[nH]c3ccccc23)nc2ccccc21	-8.7	-14.1	-10.5	-2.8	22.4*	4.0	24.9
O=C(CN(Cc1ccccc1)C(=O)CCC(=O)Nc1nccs1)NCc1ccccc1	4.4	-3.0	5.4	-9.1	0.8	-3.4	.
COC(=O)c1ccc2c(=O)n(CCCCCC(=O)N3CCN(c4ccc(F)cc4)CC3)c(=O)[nH]c2c1	-9.9	-35.4	-8.2	-0.2	46.8*	3.2	35.2
Fc1ccc(CNc2ccccn2)cc1	-1.9	-0.7	-5.1	-6.7	-5.2	-8.2	.
Brc1c(C[n+]2ccccc2)nc2ccccn12	-4.6	5.3	4.3	-9.8	-4.0	-3.7	.
O=C1OC(C(Cl)(Cl)Cl)Nc2ccccc21 (stereo unspecified)	-5.5	.	.	.	.	.	.
Cc1c(Cl)sn(-c2ccc(Cl)cc2)c1=O	74.5*	38.3	91.9*	43.6*	25.6*	-2.5	26.3	CXCR6 confirm=94.5*
COc1ccc(C2=NS(=O)(=O)N(C)C(C(=O)NCc3ccc(F)cc3)=C2)cc1OC	9.6	10.4	4.4	-5.0	-2.8	-2.5	.
CC(c1ccccc1)C1OCC(C[N+]2(C)CCCCC2)O1 (stereo unspecified)	6.2	10.9	-4.8	15.0	-1.9	68.3*	.	A3A conf=65.7*;UDG ctr A3A=0.3
CC1(OC(=O)C2CCCC2)C(=O)C=C2C=C3CCCCN3C=C2C1=O (stereo unspecified)	-10.8	-7.3	-2.0	19.5	6.1	43.9*	.	A3A conf=22.8*;UDG ctr A3A=2.1
CCc1ccc2nc(N(CCCN(C)C)C(=O)c3ccc(S(=O)(=O)N4CCc5ccccc5C4)cc3)sc2c1	-1.1	6.1	-9.5	-10.4	59.5*	-2.6	32.7
C[C@@H]1CC=C[C@@H]2[C@H]1C(=O)N(Cc1ccccc1)[C@H]2c1cccc(Br)c1	8.9	.	18.0	3.6	.	3.8	.
CN(C)CCCN(C(=O)c1ccc([N+](=O)[O-])s1)c1nc2cc3c(cc2s1)OCCO3	-9.9	-145.1	-9.0	-3.2	130.6*	1.4	37.9
Cc1cc(NC(=O)c2ccccc2F)n(-c2nc3ccccc3[nH]2)n1	10.6	33.0	24.3	-2.5	-2.3	-1.7	.
COc1cc(C2C(C#N)=C(N)Oc3n[nH]c(-c4cccs4)c32)cc(OC)c1O (stereo unspecified)	48.6*	46.9*	59.2*	3.4	-3.8	5.2	.	APJ antag confirm=47.1;CXCR6 confirm=51.0*
